Two compounds from ChEMBL document CHEMBL4219177, “Synthesis and evaluation of the antibacterial activities of aryl substituted dihydrotriazine derivatives” (Bioorg Med Chem Lett, 2018) can be followed below.

≈ marks a conversion by molar mass, not a printed value.

Assay [1] relates to Staphylococcus aureus. Description: Antibacterial activity against Staphylococcus aureus 4220 after 24 hrs by two-fold serial dilution method. Type of assay: functional. The following applies: RN4220, 24 h. An outline of the steps:
(§1)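 Broth microdilution MIC. Bacteria were grown to mid-log phase in Mueller-Hinton broth, diluted 1000-fold, and inoculated at 10^5 CFU/mL. Compounds in DMSO (final ≤0.05%) were tested as two-fold serial dilutions from 64 to 0.25. Plates were incubated 24 h at 37 °C and growth read as absorbance at 650 nm. MIC = concentration completely inhibiting growth. Experiments were run three times.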

For assay [2], the system named is Staphylococcus aureus. Description: Antibacterial activity against quinolone-resistant Staphylococcus aureus isolate CCARM 3505 after 24 hrs by two-fold serial dilution method. It is filed as functional. The following applies: isolate CCARM 3505, 24 h. A digest of the protocol:
as §1

In assay [3] the test system is Staphylococcus aureus. Put plainly: Antibacterial activity against methicillin-resistant Staphylococcus aureus isolate CCARM 3167 after 24 hrs by two-fold serial dilution method. Type of assay: functional. The following applies: isolate CCARM 3167, 24 h.
For assay [4], the system named is Streptococcus mutans. Put plainly: Antibacterial activity against Streptococcus mutans 3289 after 24 hrs by two-fold serial dilution method. It is filed as functional. The following applies: Streptococcus mutans, 3289, 24 h.
In assay [5] the test system is Candida albicans. Put plainly: Antifungal activity against Candida albicans 7535 after 24 hrs by two-fold serial dilution method. Type of assay: functional. The following applies: Candida albicans, 7535, 24 h.
Assay [6] deals with Escherichia coli. Description: Antibacterial activity against Escherichia coli 1924 after 24 hrs by two-fold serial dilution method. It is filed as functional. The following applies: Escherichia coli, 1924, 24 h. A digest of the protocol:
(§2)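 Bacteria grown to mid-log phase in Mueller-Hinton broth, diluted 1000-fold, and inoculated at 10^5 CFU/mL. Compounds were dissolved in DMSO (final ≤0.05%) and two-fold serially diluted. MIC was the lowest concentration giving complete growth inhibition after 24 h at 37 °C, with growth read as absorbance at 650 nm. Each experiment was run three times.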

In assay [7] the test system is Pseudomonas aeruginosa. Description: Antibacterial activity against Pseudomonas aeruginosa 2742 after 24 hrs by two-fold serial dilution method. Type of assay: functional. The following applies: Pseudomonas aeruginosa, 2742, 24 h. A digest of the protocol: as §2
Assay [8] concerns Salmonella typhimurium. Put plainly: Antibacterial activity against Salmonella typhimurium 2421 after 24 hrs by two-fold serial dilution method. Type of assay: functional, Salmonella enterica subsp. enterica serovar Typhimurium. The following applies: Salmonella enterica, 2421, 24 h. An outline of the steps:
as §2

Assay [9] relates to L02. Put plainly: Cytotoxicity against human L02 cells assessed as growth inhibition after 24 hrs by MTT assay. The following applies: L02, 24 h. Type of assay: cell-based. On the technique in general: Tetrazolium assays rely on reduction of a dye to a coloured formazan, in cell work by metabolically active cells.
The subject of assay [10] is Staphylococcus aureus. Put plainly: Potency index, ratio of moxifloxacin MIC to compound MIC for quinolone-resistant Staphylococcus aureus isolate CCARM 3505. It is filed as functional.
Assay [11] has as its system Staphylococcus aureus. Description: Potency index, ratio of gatifloxacin MIC to compound MIC for quinolone-resistant Staphylococcus aureus isolate CCARM 3505. It is filed as functional.
The subject of assay [12] is Escherichia coli. Put plainly: Potency index, ratio of moxifloxacin MIC to compound MIC for Escherichia coli 1924. Type of assay: functional.
In assay [13] the test system is Escherichia coli. Put plainly: Potency index, ratio of gatifloxacin MIC to compound MIC for Escherichia coli 1924. It is filed as functional.
For assay [14], the target named is Dihydrofolate reductase (Staphylococcus aureus) (UniProt P0A017). Description: Inhibition of Staphylococcus aureus DHFR at 10 uM after 1.5 hrs by ELISA relative to control. The following applies: Staphylococcus aureus subsp. aureus RN4220.
Dihydrofolate reductase (Staphylococcus aureus), sequence (P0A017 2-159 limits assumed): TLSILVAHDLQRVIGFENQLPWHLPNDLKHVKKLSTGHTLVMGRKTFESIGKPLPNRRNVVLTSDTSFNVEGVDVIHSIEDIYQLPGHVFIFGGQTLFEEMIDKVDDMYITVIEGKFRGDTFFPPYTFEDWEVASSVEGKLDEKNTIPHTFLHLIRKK

Take `CN(C)C1=NC(c2ccc3cc(OCc4ccc(Cl)cc4Cl)ccc3c2)N=C(N)N1` (stereo not drawn): the MIC – broadly, the smallest concentration in the dilution series that meets the test's criterion for growth inhibition – in assay [1] worked out at 1.13 µM (≈ 0.5 µg/mL); in assay [2], 0.5 µg/mL (≈ 1.13 µM); in assay [3], 2.27 µM (≈ 1 µg/mL); in [4] it was 1 µg/mL (≈ 2.26 µM); in assay [5], 1 µg/mL (≈ 2.26 µM); in assay [6], 0.5 µg/mL (≈ 1.13 µM). In addition, the MIC in assay [7] and in assay [8] was 64 µg/mL (≈ 145 µM) each time. The IC50 (usually the concentration at which inhibition is half-maximal) in [9] came out at 58.9 µM. Further, the Ratio in [10] came out at 8; in assay [11], 16; in assay [12], 4; in assay [13], 4. Besides, the inhibition (commonly the drop in the measured response relative to a control, in per cent) in assay [14] was found to be 58%.
On to `CN(C)C1=NC(c2ccc(/C=C/C(=O)c3ccc(Cl)cc3Cl)cc2)N=C(N)N1` (stereo not drawn), for which the MIC in assay [1] is 19.3 µM (≈ 8.02 µg/mL); in assay [2], 8 µg/mL (≈ 19.2 µM); in [3] it was 19.3 µM (≈ 8.02 µg/mL); in assay [4], 4 µg/mL (≈ 9.61 µM); in assay [5], 8 µg/mL (≈ 19.2 µM); in assay [6], 8 µg/mL (≈ 19.2 µM). The values for the minimal inhibitory concentration (MIC) in [7] and in assay [8] were 64 µg/mL (≈ 154 µM) and above 64 µg/mL, respectively. Besides, in [9], the IC50 amounted to 45.1 µM.
